# Source: ChEMBL document CHEMBL1145859, “Tethered dimers as NAD synthetase inhibitors with antibacterial activity” (J Med Chem, 2003)
# pIC50: −log10 of the molar value.
# Key:
# [1] = target: T1, NH(3)-dependent NAD(+) synthetase (Bacillus subtilis (strain 168), UniProt P08164); test: Inhibitory activity against Bacillus subtilis NAD synthetase
# T1 sequence (P08164 whole entry): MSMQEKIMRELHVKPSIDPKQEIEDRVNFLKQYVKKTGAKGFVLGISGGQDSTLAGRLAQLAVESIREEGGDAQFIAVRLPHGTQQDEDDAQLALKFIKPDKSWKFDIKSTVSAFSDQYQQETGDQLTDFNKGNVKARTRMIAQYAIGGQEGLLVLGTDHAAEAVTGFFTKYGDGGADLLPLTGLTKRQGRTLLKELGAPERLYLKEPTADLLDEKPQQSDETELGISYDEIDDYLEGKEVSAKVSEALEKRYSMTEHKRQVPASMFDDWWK
# Summary of the method: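 Purified recombinant B. subtilis NAD synthetase (2.0 µg/mL) in coupled assay, pH 8.5: 58.5 mM HEPES, 18.5 mM NH4Cl, 19.5 mM KCl, 9.75 mM MgCl2, 1% EtOH, 0.1 mM NaAD, 0.3% BOG, 40 µg/mL yeast ADH, 0.2 mM ATP, 2.5% DMSO. ATP-started, 10 min, guanidine·HCl stop; NADH read at A340 and fluorescence 460 nm, background-subtracted; IC50 from % inhibition at six concentrations.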
# Staphylococcus aureus [2] = test: Minimum inhibitory concentration required against Staphylococcus aureus ATCC 29213; type: functional
# Summary of the method: (§1)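 Broth doubling-dilution MIC run in duplicate series from 50 µg/mL (1% DMSO final). Each tube received 0.01 mL of inoculum from a log-phase culture (5–6 h, 37 °C) adjusted to about 5 × 10^8 CFU/mL. Incubation 20 h at 37 ± 2 °C. MIC is the lowest concentration with no visible growth. Viability, sterility and reference-antibiotic controls included.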
# Staphylococcus aureus [3] = test: Minimum inhibitory concentration required against Staphylococcus aureus ATCC 33591; type: functional; summary of the method: as §1
# Staphylococcus aureus [4] = test: Minimum inhibitory concentration required against Staphylococcus aureus ATCC 33592; type: functional; summary of the method: as §1
# Staphylococcus aureus [5] = test: Minimum inhibitory concentration required against Staphylococcus aureus ATCC 33593; type: functional; summary of the method: as §1
# Bacillus subtilis = test: Minimum inhibitory concentration required against Bacillus subtilis ATCC 14289; type: functional; summary of the method: as §1
# Pseudomonas aeruginosa = test: Minimum inhibitory concentration required against Pseudomonas aeruginosa ATCC 27853; type: functional; summary of the method: as §1
# Salmonella enteritidis [6] = test: Minimum inhibitory concentration required against Salmonella enteritidis ATCC 13076; type: functional, Salmonella enterica subsp. enterica serovar Enteritidis; conditions: Salmonella enterica; summary of the method: as §1
# Salmonella enteritidis [7] = test: microbe, parasite or virus in culture; conditions: Salmonella enterica, ATCC 13076
Molecule,pIC50 [1],also measured
COc1cccc(OC)c1C(=O)N[C@@H]1C(=O)N2[C@@H]1SC(C)(C)[C@@H]2C(=O)O,< 6.00,MIC (Staphylococcus aureus [2]): 1 µM; MIC (Staphylococcus aureus [3]): 32 µM; MIC (Staphylococcus aureus [4]): 32 µM; MIC (Staphylococcus aureus [5]): 32 µM
CO[C@H]1/C=C/O[C@@]2(C)Oc3c(C)c(O)c4c(O)c(c(/C=N/N5CCN(C)CC5)c(O)c4c3C2=O)NC(=O)/C(C)=C\C=C\[C@H](C)[C@H](O)[C@@H](C)[C@@H](O)[C@@H](C)[C@H](OC(C)=O)[C@@H]1C [RIFAMPIN],< 6.00,MIC (Bacillus subtilis): 1 µM
COC(=O)c1cc2cc(OCc3ccccc3)ccc2n1CCCCCCCOC(=O)c1ccc[n+](C)c1,4.74,MIC (Bacillus subtilis): 6.2 µM; MIC (Pseudomonas aeruginosa): > 50 µM; MIC (Salmonella enteritidis [6]): > 50 µM; MIC (Staphylococcus aureus [2]): 3.1 µM
C[N+](C)(C)c1ccc(CC(=O)OCCCCCCCCCn2ccc3cc([N+](=O)[O-])ccc32)cc1,4.62,
C[n+]1cccc(C(=O)OCCCCn2ccc3cc([N+](=O)[O-])ccc32)c1,< 3.00,
C[N+](C)(C)c1ccc(CC(=O)OCCCCCn2ccc3cc(OCc4ccccc4)ccc32)cc1,4.22,
COC(=O)c1cc2ccccc2n1CCCCCCCCCOC(=O)c1ccc[n+](C)c1,4.47,
O=C(OCCCCCn1ccc2cc([N+](=O)[O-])ccc21)c1cccnc1,< 3.00,
C[n+]1cccc(C(=O)OCCCCCn2ccc3cc([N+](=O)[O-])ccc32)c1,3.00,
C[n+]1cccc(C(=O)OCCCCCCn2ccc3cc([N+](=O)[O-])ccc32)c1,3.30,
C[n+]1cccc(C(=O)OCCCCCn2ccc3cc(OCc4ccccc4)ccc32)c1,4.03,
C[n+]1cccc(C(=O)OCCCCCCCCn2ccc3cc(OCc4ccccc4)ccc32)c1,,MIC (Bacillus subtilis): 6.2 µM; MIC (Pseudomonas aeruginosa): 50 µM; MIC (Salmonella enteritidis [6]): 50 µM; MIC (Staphylococcus aureus [2]): 1.5 µM; MIC (Staphylococcus aureus [3]): 12.5 µM; MIC (Staphylococcus aureus [4]): 6.2 µM; MIC (Staphylococcus aureus [5]): 3.1 µM
C[n+]1cccc(C(=O)OCCn2ccc3cc([N+](=O)[O-])ccc32)c1,< 3.00,
C[N+](C)(C)c1ccc(CC(=O)OCCCCCCn2ccc3cc([N+](=O)[O-])ccc32)cc1,4.08,
C[N+](C)(C)c1ccc(CC(=O)OCCCCn2ccc3cc([N+](=O)[O-])ccc32)cc1,4.05,
O=C(OCCCCCCCCn1ccc2cc(O)ccc21)c1cccnc1,< 3.70,
COc1cc(Cc2cnc(N)nc2N)cc(OC)c1OC [TRIMETHOPRIM],< 6.00,MIC (Salmonella enteritidis [7]): 0.5 µM
C[n+]1cccc(C(=O)OCCOCCOCCn2ccc3cc(OCc4ccccc4)ccc32)c1,< 3.70,MIC (Bacillus subtilis): > 50 µM; MIC (Staphylococcus aureus [2]): > 50 µM
C[N+](C)(C)c1ccc(CC(=O)OCCCCCCCCn2ccc3ccccc32)cc1,4.20,
COC(=O)c1cc2ccccc2n1CCCCCCCOC(=O)Cc1ccc([N+](C)(C)C)cc1,4.72,MIC (Bacillus subtilis): 1.5 µM; MIC (Pseudomonas aeruginosa): > 50 µM; MIC (Salmonella enteritidis [6]): > 50 µM; MIC (Staphylococcus aureus [2]): 12.5 µM
C[N+](C)(C)c1ccc(CC(=O)OCCCCCCn2ccc3cc(OCc4ccccc4)ccc32)cc1,4.16,
C[N+](C)(C)c1ccc(CC(=O)OCCCCCn2ccc3cc([N+](=O)[O-])ccc32)cc1,4.15,
COC(=O)c1cc2cc(OCc3ccccc3)ccc2n1CCCCCCCCCOC(=O)c1ccc[n+](C)c1,4.57,
C[n+]1cccc(C(=O)OCCCCCCCn2ccc3ccccc32)c1,4.02,

Molecule,pIC50 [1],also measured
COC(=O)c1cc2cc(OCc3ccccc3)ccc2n1CCCCCCCOC(=O)Cc1ccc([N+](C)(C)C)cc1,5.05,MIC (Bacillus subtilis): 1.5 µM; MIC (Pseudomonas aeruginosa): > 50 µM; MIC (Salmonella enteritidis [6]): > 50 µM; MIC (Staphylococcus aureus [2]): 1.5 µM; MIC (Staphylococcus aureus [3]): 6.2 µM; MIC (Staphylococcus aureus [4]): 3.1 µM; MIC (Staphylococcus aureus [5]): 3.1 µM
COC(=O)c1cc2ccccc2n1CCCCCCOC(=O)Cc1ccc([N+](C)(C)C)cc1,4.62,
O=C(OCCCCCCCCn1ccc2cc([N+](=O)[O-])ccc21)c1cccnc1,< 3.00,
O=C(OCCn1ccc2cc([N+](=O)[O-])ccc21)c1cccnc1,< 3.00,
C[n+]1cccc(C(=O)OCCCCCCn2ccc3cc(OCc4ccccc4)ccc32)c1,4.54,
COC(=O)c1cc2cc(OCc3ccccc3)ccc2n1CCCCCCCCOC(=O)Cc1ccc([N+](C)(C)C)cc1,4.70,
COC(=O)c1cc2cc(OCc3ccccc3)ccc2n1CCCCCCOC(=O)Cc1ccc([N+](C)(C)C)cc1,4.92,
COC(=O)c1cc2ccccc2n1CCCCCCCCOC(=O)c1cc[n+](C)cc1,4.36,
COC(=O)c1cc2cc(OCc3ccccc3)ccc2n1CCCCCCCCOC(=O)c1cc[n+](C)cc1,5.00,MIC (Bacillus subtilis): 12.5 µM; MIC (Pseudomonas aeruginosa): > 50 µM; MIC (Salmonella enteritidis [6]): > 50 µM; MIC (Staphylococcus aureus [2]): 6.2 µM
O=C(OCCCCCCCn1ccc2cc([N+](=O)[O-])ccc21)c1cccnc1,< 3.00,
GENTAMICIN,,MIC (Pseudomonas aeruginosa): 2 µM
C[n+]1cccc(C(=O)OCCCCCCCCCn2ccc3ccccc32)c1,4.32,
C[n+]1cccc(C(=O)OCCCn2ccc3cc([N+](=O)[O-])ccc32)c1,< 3.00,
COC(=O)c1cc2cc(OCc3ccccc3)ccc2n1CCCCCCCCCOC(=O)Cc1ccc([N+](C)(C)C)cc1,4.74,MIC (Bacillus subtilis): 1.5 µM; MIC (Staphylococcus aureus [2]): 6.2 µM
C[N+](C)(C)c1ccc(CC(=O)OCCCCCCCCCn2ccc3ccccc32)cc1,4.27,
O=C(OCCCn1ccc2cc([N+](=O)[O-])ccc21)c1cccnc1,< 3.00,
O=C(OCCCCn1ccc2cc([N+](=O)[O-])ccc21)c1cccnc1,< 3.00,
COc1ccc2c(ccn2CCCCCCCOC(=O)c2ccc[n+](C)c2)c1,4.62,
O=C(OCCCCCCn1ccc2cc([N+](=O)[O-])ccc21)c1cccnc1,< 3.00,
COC(=O)c1cc2cc(OCc3ccccc3)ccc2n1CCCCCCOC(=O)c1ccc[n+](C)c1,4.43,
C[N+](C)(C)c1ccc(CC(=O)OCCCCCCCCn2ccc3cc(OCc4ccccc4)ccc32)cc1,4.70,MIC (Bacillus subtilis): 1.5 µM; MIC (Pseudomonas aeruginosa): > 50 µM; MIC (Salmonella enteritidis [6]): > 50 µM; MIC (Staphylococcus aureus [2]): 3.1 µM
C[N+](C)(C)c1ccc(CC(=O)OCCCCn2ccc3cc(OCc4ccccc4)ccc32)cc1,4.08,
COC(=O)c1cc2ccccc2n1CCCCCCCCOC(=O)Cc1ccc([N+](C)(C)C)cc1,4.85,MIC (Bacillus subtilis): 6.2 µM; MIC (Pseudomonas aeruginosa): > 50 µM; MIC (Salmonella enteritidis [6]): > 50 µM; MIC (Staphylococcus aureus [2]): 3.1 µM
COC(=O)c1cc2ccccc2n1CCCCCCCOC(=O)c1ccc[n+](C)c1,4.47,
